The target of data set [1] is T1, ATP-dependent translocase ABCB1 (Homo sapiens, UniProt P08183). Description: Modulation of p-gp (unknown origin) transfected in human MDA435/LCC6MDR cells assessed as potentiation of paclitaxel-induced cytotoxicity at 1 uM after 5 days by MTS assay relative to untreated control. In kind it is cell-based. The conditions noted are these: 120 h. The gist of the method: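 6000 LCC6MDR or LCC6 cells per well co-incubated with paclitaxel with or without 1 μM modulator for 5 days at 37 °C. […] RF = IC50 without modulator divided by IC50 with modulator. N = 2–3 experiments; mean ± SEM.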
(In general: Formazan colour is commonly taken as a measure of viable cells.)

A short description of data set [2]: Cytotoxicity against human MDA435/LCC6 cells assessed as growth inhibition after 3 days by MTS assay. In kind it is functional, cell-based. The conditions noted are these: MDA-435/LCC6, 72 h. The gist of the method:
(§1)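 10 000 cells per well exposed to a concentration series of analogue for 3 days at 37 °C. Growth read by MTS proliferation assay and IC50 determined. Cells were cultured in DMEM with 10% heat-inactivated FBS and penicillin/streptomycin at 37 °C under 5% CO2.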

The nature of data set [3]: Cytotoxicity against human MDA435/LCC6MDR cells assessed as growth inhibition after 3 days by MTS assay. In kind it is functional, cell-based. The conditions noted are these: 72 h. The gist of the method:
as §1

For data set [4], the species on record is Homo sapiens. Description: Ratio of verapamil EC50 to compound EC50 for modulation of p-gp (unknown origin) transfected in human MDA435/LCC6MDR cells assessed as reversal of paclitaxel resistance. In kind it is cell-based.
The target of data set [5] is T2, Broad substrate specificity ATP-binding cassette transporter ABCG2 (Homo sapiens, UniProt Q9UNQ0).
T2 sequence (Q9UNQ0 whole entry): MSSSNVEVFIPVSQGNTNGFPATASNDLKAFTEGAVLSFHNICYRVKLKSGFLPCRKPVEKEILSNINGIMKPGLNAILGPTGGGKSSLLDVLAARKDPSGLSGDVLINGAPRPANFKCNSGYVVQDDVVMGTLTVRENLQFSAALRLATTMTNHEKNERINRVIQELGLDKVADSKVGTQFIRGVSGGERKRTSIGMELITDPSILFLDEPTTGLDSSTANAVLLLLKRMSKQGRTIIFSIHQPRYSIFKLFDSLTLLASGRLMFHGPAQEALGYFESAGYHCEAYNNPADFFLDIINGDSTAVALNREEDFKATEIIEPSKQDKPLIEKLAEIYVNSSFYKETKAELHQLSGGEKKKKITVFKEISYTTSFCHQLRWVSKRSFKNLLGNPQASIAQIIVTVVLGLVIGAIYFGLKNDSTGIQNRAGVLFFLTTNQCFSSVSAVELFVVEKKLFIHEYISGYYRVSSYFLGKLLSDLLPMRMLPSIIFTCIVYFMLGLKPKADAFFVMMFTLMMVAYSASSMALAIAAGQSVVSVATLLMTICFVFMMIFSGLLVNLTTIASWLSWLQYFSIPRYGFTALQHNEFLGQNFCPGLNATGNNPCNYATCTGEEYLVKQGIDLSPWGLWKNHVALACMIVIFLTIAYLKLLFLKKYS
As to the kind of experiment: Modulation of BCRP (unknown origin) transfected in human HEK293/R2 cells assessed as potentiation of topotecan-induced cytotoxicity at 1 uM after 5 days by MTS assay relative to untreated control. In kind it is cell-based. The conditions noted are these: hek293/r2, 120 h. The gist of the method: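 4500 HEK293/R2 or HEK293/pcDNA3.1 cells per well co-incubated with topotecan with or without 1 μM modulator for 5 days at 37 °C. Readout was MTS/PMS absorbance at 490 nm after 2 h. RF = IC50 without modulator divided by IC50 with modulator. N = 2–4 experiments.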

The target of data set [6] is T1, ATP-dependent translocase ABCB1. As to the kind of experiment: Modulation of p-gp (unknown origin) transfected in human MDA435/LCC6MDR cells assessed as induction of doxorubicin accumulation at 1 uM after 150 mins by spectrofluorometric analysis relative to control. In kind it is cell-based. The conditions noted are these: 2.5 h. In a few lines: (§2)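 1 × 10^6 LCC6 or LCC6MDR cells incubated with 20 μM doxorubicin plus 1 μM analogue at 37 °C for 150 min; 0.1% DMSO served as negative control. Cells were washed with cold PBS and lysed in 0.75 M HCl/0.2% Triton X-100 in 2-propanol. Supernatant DOX fluorescence was read at ex 460/em 610 nm. N = 3–5 experiments; Student's t test.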

The next data set relates to L929. As to the kind of experiment: Cytotoxicity against mouse L929 cells assessed as growth inhibition after 3 days by MTS assay. In kind it is cell-based. The conditions noted are these: L929, 72 h. In a few lines:
as §1

The target in data set [7] is T1, ATP-dependent translocase ABCB1. As to the kind of experiment: Inhibition of p-gp (unknown origin) transfected in human MDA435/LCC6MDR cells assessed as reversal of doxorubicin drug resistance relative to control. In kind it is cell-based.
The target of data set [8] is Multidrug resistance-associated protein 1 (Homo sapiens, UniProt P33527). As to the kind of experiment: Modulation of MRP1 (unknown origin) transfected in human 2008/MRP1 cells assessed as potentiation of doxorubicin-induced cytotoxicity at 1 uM after 5 days by MTS assay relative to untreated control. The conditions noted are these: 2008/mrp1, 120 h. In kind it is cell-based.

In a further data set the test system is MDA-435/LCC6. As to the kind of experiment: Induction of doxorubicin accumulation in human MDA435/LCC6 cells at 1 uM after 150 mins by spectrofluorometric analysis. In kind it is functional, cell-based. In a few lines:
as §2

The subject of another data set is P-gp (unknown origin). As to the kind of experiment: Therapeutic index, ratio of IC50 for mouse L929 cells to EC50 for modulation of p-gp (unknown origin) transfected in human MDA435/LCC6MDR cells assessed as reversal of paclitaxel resistance. In kind it is cell-based. Conditions: read-out: Ratio IC50/EC50. The gist of the method: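 Therapeutic index = L929 cytotoxicity IC50 (10 000 cells, 3-day MTS) divided by EC50 for reversing paclitaxel resistance in LCC6MDR (5-day MTS co-incubation with modulator series). N = 2–5 experiments.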

The nature of data set [9]: Drug uptake in human MDA435/LCC6 cells at 20 to 200 uM after 150 mins by reverse phase-HPLC analysis. In kind it is ADME, cell-based. Conditions: mda-435/lcc6, 2.5 h. In a few lines:
(§3)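 3 × 10^6 LCC6 or LCC6MDR cells incubated with 20 or 200 μM analogue at 37 °C for 150 min. Cells were then pelleted, washed with cold PBS pH 7.4, lysed in 100% methanol by vortexing for 5 min and spun. The supernatant was analysed by reversed-phase C18 HPLC with UV-vis detection. N = 2 independent experiments.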

Data set [10] deals with T1, ATP-dependent translocase ABCB1. Description: Modulation of p-gp (unknown origin) transfected in human MDA435/LCC6MDR cells assessed as increase in intracellular drug accumulation at 20 to 200 uM after 150 mins by reverse phase-HPLC analysis. The conditions noted are these: 2.5 h. In kind it is cell-based. In a few lines: as §3
The species named for data set [11] is Homo sapiens. Description: Ratio of compound activity to verapamil activity for modulation of p-gp (unknown origin) transfected in human MDA435/LCC6MDR cells assessed as potentiation of paclitaxel-induced cytotoxicity. In kind it is cell-based.

Each structure is given as a SMILES string. The source made the active and inactive calls. No cut-off for these calls is given here.

By IC50 is commonly meant the concentration that inhibits the measured activity by half.

T1 sequence (P08183 whole entry): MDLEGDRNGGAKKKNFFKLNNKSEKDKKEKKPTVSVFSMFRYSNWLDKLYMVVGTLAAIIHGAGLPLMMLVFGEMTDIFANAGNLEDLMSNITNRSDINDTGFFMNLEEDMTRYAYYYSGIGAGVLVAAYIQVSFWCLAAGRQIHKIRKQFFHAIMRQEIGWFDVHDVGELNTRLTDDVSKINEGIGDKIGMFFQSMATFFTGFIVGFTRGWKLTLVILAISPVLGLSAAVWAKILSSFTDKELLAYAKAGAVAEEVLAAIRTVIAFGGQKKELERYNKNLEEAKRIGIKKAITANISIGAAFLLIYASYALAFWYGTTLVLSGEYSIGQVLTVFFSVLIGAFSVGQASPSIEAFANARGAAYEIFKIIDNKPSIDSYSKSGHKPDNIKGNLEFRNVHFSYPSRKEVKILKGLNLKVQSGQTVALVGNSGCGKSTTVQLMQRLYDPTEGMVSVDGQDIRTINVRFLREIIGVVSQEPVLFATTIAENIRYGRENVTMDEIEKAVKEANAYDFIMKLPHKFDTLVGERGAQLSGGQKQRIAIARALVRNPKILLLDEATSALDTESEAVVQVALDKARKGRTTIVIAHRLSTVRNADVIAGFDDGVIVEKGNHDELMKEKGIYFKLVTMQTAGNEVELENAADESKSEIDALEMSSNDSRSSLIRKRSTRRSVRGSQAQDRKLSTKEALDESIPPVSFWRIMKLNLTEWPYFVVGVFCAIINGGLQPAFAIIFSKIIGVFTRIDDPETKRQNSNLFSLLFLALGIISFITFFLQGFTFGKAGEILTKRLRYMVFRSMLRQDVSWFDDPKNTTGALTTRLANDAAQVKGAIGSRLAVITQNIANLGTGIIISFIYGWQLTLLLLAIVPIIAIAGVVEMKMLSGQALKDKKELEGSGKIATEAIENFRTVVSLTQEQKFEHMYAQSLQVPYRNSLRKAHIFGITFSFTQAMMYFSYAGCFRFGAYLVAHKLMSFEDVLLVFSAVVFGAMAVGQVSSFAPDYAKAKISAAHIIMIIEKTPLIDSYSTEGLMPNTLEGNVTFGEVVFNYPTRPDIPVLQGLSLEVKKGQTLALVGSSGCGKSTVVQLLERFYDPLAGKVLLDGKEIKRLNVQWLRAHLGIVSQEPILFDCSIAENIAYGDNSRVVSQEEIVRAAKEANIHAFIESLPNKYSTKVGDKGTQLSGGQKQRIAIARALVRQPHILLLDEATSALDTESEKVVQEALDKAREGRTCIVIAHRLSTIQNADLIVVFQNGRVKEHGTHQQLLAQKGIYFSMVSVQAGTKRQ
Chain of Multidrug resistance-associated protein 1 (P33527 whole entry): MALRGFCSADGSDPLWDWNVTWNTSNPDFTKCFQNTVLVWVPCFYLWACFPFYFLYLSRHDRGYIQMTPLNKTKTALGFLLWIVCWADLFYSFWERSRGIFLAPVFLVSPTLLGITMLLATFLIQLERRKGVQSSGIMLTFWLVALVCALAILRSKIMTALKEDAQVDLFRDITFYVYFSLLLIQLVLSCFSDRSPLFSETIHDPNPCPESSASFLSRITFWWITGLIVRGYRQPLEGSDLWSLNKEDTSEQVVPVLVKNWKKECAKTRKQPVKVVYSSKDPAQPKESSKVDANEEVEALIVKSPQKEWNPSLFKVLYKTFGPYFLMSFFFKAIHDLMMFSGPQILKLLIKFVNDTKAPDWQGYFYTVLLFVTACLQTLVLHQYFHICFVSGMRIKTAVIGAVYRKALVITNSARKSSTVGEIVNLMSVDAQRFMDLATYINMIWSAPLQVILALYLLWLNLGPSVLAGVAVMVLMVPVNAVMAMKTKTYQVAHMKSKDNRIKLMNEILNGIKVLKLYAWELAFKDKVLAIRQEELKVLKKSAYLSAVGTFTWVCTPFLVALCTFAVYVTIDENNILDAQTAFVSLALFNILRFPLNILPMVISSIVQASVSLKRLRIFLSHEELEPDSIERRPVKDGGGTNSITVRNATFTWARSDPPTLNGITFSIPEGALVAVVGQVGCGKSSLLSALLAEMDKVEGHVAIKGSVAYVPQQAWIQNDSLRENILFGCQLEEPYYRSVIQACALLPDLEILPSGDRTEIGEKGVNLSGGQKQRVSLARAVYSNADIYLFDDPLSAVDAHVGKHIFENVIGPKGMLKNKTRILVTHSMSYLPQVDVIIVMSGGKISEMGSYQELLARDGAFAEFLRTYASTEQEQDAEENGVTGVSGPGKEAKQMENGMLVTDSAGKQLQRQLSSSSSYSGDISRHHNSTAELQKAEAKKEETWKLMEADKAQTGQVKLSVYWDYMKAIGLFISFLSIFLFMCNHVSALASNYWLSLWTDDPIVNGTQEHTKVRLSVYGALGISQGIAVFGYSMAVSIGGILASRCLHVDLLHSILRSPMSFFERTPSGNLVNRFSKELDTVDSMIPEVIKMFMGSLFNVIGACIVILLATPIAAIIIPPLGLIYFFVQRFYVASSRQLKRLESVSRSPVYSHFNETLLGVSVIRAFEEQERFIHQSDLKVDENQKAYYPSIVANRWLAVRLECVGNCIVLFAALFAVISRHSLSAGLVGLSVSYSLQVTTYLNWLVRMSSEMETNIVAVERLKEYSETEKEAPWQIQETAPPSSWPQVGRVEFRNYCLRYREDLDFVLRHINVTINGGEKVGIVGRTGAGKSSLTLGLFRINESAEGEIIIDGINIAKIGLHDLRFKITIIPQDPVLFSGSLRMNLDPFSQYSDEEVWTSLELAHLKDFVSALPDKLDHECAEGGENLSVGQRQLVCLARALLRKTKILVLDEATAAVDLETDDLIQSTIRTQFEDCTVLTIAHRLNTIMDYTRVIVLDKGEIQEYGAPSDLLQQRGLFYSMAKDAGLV

On to `COc1ccc(CCN2C(=O)C(c3ccc(OC)c(OC)c3)=C(c3cc(OC)c(OC)c(OC)c3)C2=O)cc1`, for which the “fold change (FC)” value in data set [1] is recorded as 12.7. With `COc1ccc(C2=C(c3cc(OC)c(OC)c(OC)c3)C(=O)N(Cc3cc(OC)c(OC)c(OC)c3)C2=O)cc1OC`, in [1], the “fold change (FC)” value came to 7.4. With `COc1ccc(C2=C(c3cc(OC)c(OC)c(OC)c3)C(=O)N(CC(=O)c3ccc(OCc4ccccc4)c(OC)c3)C2=O)cc1OC`, the IC50 (in data set [2]; in data set [3]; in the data set with L929) was above 100 µM throughout. Also, the Ratio EC50 in the data set listed under Homo sapiens [4] came to 4.1. Further, the “fold change (FC)” value in [1] amounted to 42.7; in data set [5], 8.2; in data set [6] it was 2.3; in data set [7], 5.6; in data set [8], 1.2. The result with MDA-435/LCC6 was inactive. Also, in the data set on P-gp (unknown origin), the selectivity ratio is above 909. Consider `CCOc1cc(CN2C(=O)C(c3ccc(OC)c(OC)c3)=C(c3ccc(OC)c(OC)c3)C2=O)cc(OCC)c1OCC`, for which the “fold change (FC)” value in data set [1] is 1.9. Same read-out and setting: next, `CCOC(=O)CN1C(=O)C(c2ccc(OC)c(OC)c2)=C(c2ccc(OC)c(OC)c2)C1=O`: 7. On to `COc1ccc(C2=C(c3ccc(OC)c(OC)c3)C(=O)N(CCn3cnc4c(=O)n(C)c(=O)n(C)c43)C2=O)cc1OC`, for which the “fold change (FC)” value in [1] was found to be 1.2. Same read-out and setting: the result for `COc1ccc(C2=C(c3cc(OC)c(OC)c(OC)c3)C(=O)N(CC(=O)c3cc(OC)c(OC)c(OC)c3)C2=O)cc1OC` reads 3.8; that for `COc1ccc(CCN2C(=O)C(c3ccc(OC)c(OC)c3)=C(c3cc(OC)c(OC)c(OC)c3)C2=O)cc1OC`, 4.6. As to `COc1ccc(C2=C(c3ccc(OC)c(OC)c3)C(=O)N(Cc3cc(OC(C)C)c(OC(C)C)c(OC(C)C)c3)C2=O)cc1OC`, in data set [1], the “fold change (FC)” value was found to be 8.5. Turning to `COc1ccc(CCN(C)CCCC(C#N)(c2ccc(OC)c(OC)c2)C(C)C)cc1OC` (stereo not given), in the data set on MDA-435/LCC6, the outcome was inactive. Take `COc1ccc(C(=O)CN2C(=O)C(c3cc(OC)c(OC)c(OC)c3)=C(c3cc(OC)c(OC)c(OC)c3)C2=O)cc1`: the “fold change (FC)” value in data set [1] amounted to 4.9.

For the compound `COc1ccc(C2=C(c3cc(OC)c(OC)c(OC)c3)C(=O)N(CC(=O)c3ccc(OCc4ccccc4)cc3)C2=O)cc1OC`, the “fold change (FC)” value in data set [1] was found to be 16.8. On to `COc1ccc(CN2C(=O)C(c3ccc(OC)c(OC)c3)=C(c3cc(OC)c(OC)c(OC)c3)C2=O)cc1OC`, for which, in data set [1], the “fold change (FC)” value is 13.2. On the same count and under the same terms, next, `COc1ccc(C2=C(c3ccc(OC)c(OC)c3)C(=O)N(CC(=O)O)C2=O)cc1OC`: 0.9; `COc1ccc(C(=O)CN2C(=O)C(c3ccc(OC)c(OC)c3)=C(c3cc(OC)c(OC)c(OC)c3)C2=O)cc1`: 7.2; `COc1ccc(C(=O)CN2C(=O)C(c3ccc(OC)c(OC)c3)=C(c3cc(OC)c(OC)c(OC)c3)C2=O)cc1OC`: 5.1.

Regarding `C=CCOc1cc(CN2C(=O)C(c3ccc(OC)c(OC)c3)=C(c3ccc(OC)c(OC)c3)C2=O)cc(OCC=C)c1OCC=C`, the “fold change (FC)” value in data set [1] was 3.8. For the compound `COc1ccc(C2=C(c3ccc(OC)c(OC)c3)C(=O)N(CCn3cnc4c(N)ncnc43)C2=O)cc1OC`, the “fold change (FC)” value in [1] was found to be 1.7. On the same count and under the same terms, next, `COc1ccc(C2=C(c3ccc(OC)c(OC)c3)C(=O)N(CC(=O)c3ccc(OCc4ccccc4)cc3)C2=O)cc1OC`: 10.4; `COc1cc(C(=O)CN2C(=O)C(c3cc(OC)c(OC)c(OC)c3)=C(c3cc(OC)c(OC)c(OC)c3)C2=O)cc(OC)c1OC`: 1.8. On to `COc1ccc(C2=C(c3ccc(OC)c(OC)c3)C(=O)N(CC(=O)c3ccc(OCc4ccccc4)c(OC)c3)C2=O)cc1OC`, for which the IC50 (in [2]; in [3]; in the data set on L929) was above 100 µM each time. Moreover, the Ratio EC50 in the data set listed under Homo sapiens [4] is 4.8. The “fold change (FC)” value in data set [1] is recorded as 42.7; in data set [5], 6.9; in [6], 2.2; in data set [7], 5.6; in [8], 1.1. In addition, in data set [9], the Drug uptake result is “Active”. In addition, the outcome in the data set with MDA-435/LCC6 was inactive. Further, in [10], the outcome was Active. Moreover, in the data set on P-gp (unknown origin), the selectivity ratio was above 1070. For the compound `C=CCOc1cc(CN2C(=O)C(c3ccc(OC)c(OC)c3)=C(c3cc(OC)c(OC)c(OC)c3)C2=O)cc(OCC=C)c1OCC=C`, the “fold change (FC)” value in [1] is given as 6.8. Consider `COc1ccc(C2=C(c3ccc(OC)c(OC)c3)C(=O)N(CC(=O)c3cc(OC)c(OC)c(OC)c3)C2=O)cc1OC`, for which the “fold change (FC)” value in data set [1] came to 9.3.

With `COc1ccc(C2=C(c3ccc(OC)c(OC)c3)C(=O)N(CC(=O)OC(C)(C)C)C2=O)cc1OC`, in data set [1], the “fold change (FC)” value stood at 3.3. Turning to `COc1ccc(C(=O)CN2C(=O)C(c3cc(OC)c(OC)c(OC)c3)=C(c3cc(OC)c(OC)c(OC)c3)C2=O)cc1OC`, the “fold change (FC)” value in data set [1] turned out to be 3.3.

In the case of `COc1ccc(CN2C(=O)C(c3ccc(OC)c(OC)c3)=C(c3cc(OC)c(OC)c(OC)c3)C2=O)cc1`, in [1], the “fold change (FC)” value was determined as 18. Moreover, the Ratio in the data set listed under Homo sapiens [11] was 4.

On to `COc1ccc(C2=C(c3cc(OC)c(OC)c(OC)c3)C(=O)N(c3cc(OC)c(OC)c(OC)c3)C2=O)cc1OC`, for which the “fold change (FC)” value in data set [1] is 1.5.

(Values after ChEMBL document CHEMBL3102720, “Structure-activity relationship study of permethyl ningalin B analogues as P-glycoprotein chemosensitizers” (J Med Chem, 2013).)
